Tested on: UACC-257
Assay: Antitumor activity against human UACC-257 cells assessed as reduction of cell growth at 10 uM after 48 hrs by SRB assay
Type: functional
Set-up: scale not given: the % may be the effect or the level left
Summary of the method: (§1)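 NCI-60 one-dose primary screen at 10^-5 M final. Cells grown in RPMI 1640 with 5% FBS and 2 mM L-glutamine, plated at 5000–40,000 cells/well and preincubated 24 h at 37 °C, 5% CO2. Drug stocks in DMSO, diluted in medium with gentamicin. Exposure 48 h, then fixed in situ with TCA (10% final) for 60 min at 4 °C. Stained with 0.4% SRB in 1% acetic acid, bound dye solubilized in 10 mM trizma base, absorbance read at 515 nm. Reported as mean growth percent; negative values indicate cell kill.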

SMILES	Activity [%]
C[C@]12CCC(=O)C(Oc3ccccc3)=C1CC[C@@H]1[C@@H]2CC[C@]2(C)C(=O)CC[C@@H]12	108.45

Tested on: SK-MEL-5
Assay: Antitumor activity against human SK-MEL-5 cells assessed as reduction of cell growth at 10 uM after 48 hrs by SRB assay
Type: functional
Set-up: scale not given: the % may be the effect or the level left
Summary of the method: (§2)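 NCI 60-cell-line primary screen, single dose 10^-5 M (final). Cells grown in RPMI 1640 with 5% FBS and 2 mM L-glutamine, seeded at 5000–40,000 cells/well and preincubated 24 h at 37 °C, 5% CO2. Compound is dissolved in DMSO, diluted in medium with gentamicin, and exposed 48 h. Cells are fixed with 10% TCA (final) and stained with 0.4% SRB; absorbance is read at 515 nm. Readout is growth percentage.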

SMILES	Activity [%]
C[C@]12CCC(=O)C(Oc3ccccc3)=C1CC[C@@H]1[C@@H]2CC[C@]2(C)C(=O)CC[C@@H]12	94.23

Tested on: SK-MEL-2
Assay: Antitumor activity against human SK-MEL-2 cells assessed as reduction of cell growth at 10 uM after 48 hrs by SRB assay
Type: functional
Set-up: scale not given: the % may be the effect or the level left
Summary of the method: as §2

SMILES	Activity [%]
C[C@]12CCC(=O)C(Oc3ccccc3)=C1CC[C@@H]1[C@@H]2CC[C@]2(C)C(=O)CC[C@@H]12	82.37

Tested on: Malme-3M
Assay: Antitumor activity against human MALME-3M cells assessed as reduction of cell growth at 10 uM after 48 hrs by SRB assay
Type: functional
Set-up: scale not given: the % may be the effect or the level left
Summary of the method: as §2

SMILES	Activity [%]
C[C@]12CCC(=O)C(Oc3ccccc3)=C1CC[C@@H]1[C@@H]2CC[C@]2(C)C(=O)CC[C@@H]12	120.52

Tested on: M14
Assay: Antitumor activity against human M14 cells assessed as reduction of cell growth at 10 uM after 48 hrs by SRB assay
Type: functional
Set-up: scale not given: the % may be the effect or the level left
Summary of the method: as §2

SMILES	Activity [%]
C[C@]12CCC(=O)C(Oc3ccccc3)=C1CC[C@@H]1[C@@H]2CC[C@]2(C)C(=O)CC[C@@H]12	102.62

Tested on: LOX IMVI
Assay: Antitumor activity against human LOXIMVI cells assessed as reduction of cell growth at 10 uM after 48 hrs by SRB assay
Type: functional
Set-up: scale not given: the % may be the effect or the level left
Summary of the method: as §2

SMILES	Activity [%]
C[C@]12CCC(=O)C(Oc3ccccc3)=C1CC[C@@H]1[C@@H]2CC[C@]2(C)C(=O)CC[C@@H]12	101.44

Tested on: RXF 393
Assay: Antitumor activity against human RXF 393 cells assessed as reduction of cell growth at 10 uM after 48 hrs by SRB assay
Type: functional
Set-up: scale not given: the % may be the effect or the level left
Summary of the method: as §2

SMILES	Activity [%]
C[C@]12CCC(=O)C(Oc3ccccc3)=C1CC[C@@H]1[C@@H]2CC[C@]2(C)C(=O)CC[C@@H]12	107.93

Tested on: CAKI-1
Assay: Antitumor activity against human Caki-1 cells assessed as reduction of cell growth at 10 uM after 48 hrs by SRB assay
Type: functional
Set-up: scale not given: the % may be the effect or the level left
Summary of the method: as §2

SMILES	Activity [%]
C[C@]12CCC(=O)C(Oc3ccccc3)=C1CC[C@@H]1[C@@H]2CC[C@]2(C)C(=O)CC[C@@H]12	112.48

Tested on: ACHN
Assay: Antitumor activity against human ACHN cells assessed as reduction of cell growth at 10 uM after 48 hrs by SRB assay
Type: functional
Set-up: scale not given: the % may be the effect or the level left
Summary of the method: as §2

SMILES	Activity [%]
C[C@]12CCC(=O)C(Oc3ccccc3)=C1CC[C@@H]1[C@@H]2CC[C@]2(C)C(=O)CC[C@@H]12	105.72

Tested on: A498
Assay: Antitumor activity against human A-498 cells assessed as reduction of cell growth at 10 uM after 48 hrs by SRB assay
Type: functional
Set-up: scale not given: the % may be the effect or the level left
Summary of the method: as §2

SMILES	Activity [%]
C[C@]12CCC(=O)C(Oc3ccccc3)=C1CC[C@@H]1[C@@H]2CC[C@]2(C)C(=O)CC[C@@H]12	103

Tested on: not listed separately
Assay: Antitumor activity against human 786-O cells assessed as reduction of cell growth at 10 uM after 48 hrs by SRB assay
Type: functional, 786-0
Set-up: scale not given: the % may be the effect or the level left
Summary of the method: as §2

SMILES	Activity [%]
C[C@]12CCC(=O)C(Oc3ccccc3)=C1CC[C@@H]1[C@@H]2CC[C@]2(C)C(=O)CC[C@@H]12	100.78

Tested on: SR
Assay: Antitumor activity against human SR cells assessed as reduction of cell growth at 10 uM after 48 hrs by SRB assay
Type: functional
Set-up: scale not given: the % may be the effect or the level left
Summary of the method: as §1

SMILES	Activity [%]
C[C@]12CCC(=O)C(Oc3ccccc3)=C1CC[C@@H]1[C@@H]2CC[C@]2(C)C(=O)CC[C@@H]12	66.91

Tested on: MOLT-4
Assay: Antitumor activity against human MOLT-4 cells assessed as reduction of cell growth at 10 uM after 48 hrs by SRB assay
Type: functional
Set-up: scale not given: the % may be the effect or the level left
Summary of the method: as §2

SMILES	Activity [%]
C[C@]12CCC(=O)C(Oc3ccccc3)=C1CC[C@@H]1[C@@H]2CC[C@]2(C)C(=O)CC[C@@H]12	105.63

Tested on: K562
Assay: Antitumor activity against human K-562 cells assessed as reduction of cell growth at 10 uM after 48 hrs by SRB assay
Type: functional
Set-up: scale not given: the % may be the effect or the level left
Summary of the method: as §2

SMILES	Activity [%]
C[C@]12CCC(=O)C(Oc3ccccc3)=C1CC[C@@H]1[C@@H]2CC[C@]2(C)C(=O)CC[C@@H]12	86.08

Tested on: HL-60(TB)
Assay: Antitumor activity against human HL-60(TB) cells assessed as reduction of cell growth at 10 uM after 48 hrs by SRB assay
Type: functional
Set-up: scale not given: the % may be the effect or the level left
Summary of the method: as §2

SMILES	Activity [%]
C[C@]12CCC(=O)C(Oc3ccccc3)=C1CC[C@@H]1[C@@H]2CC[C@]2(C)C(=O)CC[C@@H]12	105.95

Tested on: CCRF-CEM
Assay: Antitumor activity against human CCRF-CEM cells assessed as reduction of cell growth at 10 uM after 48 hrs by SRB assay
Type: functional
Set-up: scale not given: the % may be the effect or the level left
Summary of the method: as §2

SMILES	Activity [%]
C[C@]12CCC(=O)C(Oc3ccccc3)=C1CC[C@@H]1[C@@H]2CC[C@]2(C)C(=O)CC[C@@H]12	90.45

Tested on: SK-OV-3
Assay: Antitumor activity against human SKOV3 cells assessed as reduction of cell growth at 10 uM after 48 hrs by SRB assay
Type: functional
Set-up: scale not given: the % may be the effect or the level left
Summary of the method: as §2

SMILES	Activity [%]
C[C@]12CCC(=O)C(Oc3ccccc3)=C1CC[C@@H]1[C@@H]2CC[C@]2(C)C(=O)CC[C@@H]12	117.4

Tested on: OVCAR-5
Assay: Antitumor activity against human OVCAR5 cells assessed as reduction of cell growth at 10 uM after 48 hrs by SRB assay
Type: functional
Set-up: scale not given: the % may be the effect or the level left
Summary of the method: as §2

SMILES	Activity [%]
C[C@]12CCC(=O)C(Oc3ccccc3)=C1CC[C@@H]1[C@@H]2CC[C@]2(C)C(=O)CC[C@@H]12	97.47

Tested on: OVCAR-3
Assay: Antitumor activity against human OVCAR-3 cells assessed as reduction of cell growth at 10 uM after 48 hrs by SRB assay
Type: functional
Set-up: scale not given: the % may be the effect or the level left
Summary of the method: as §2

SMILES	Activity [%]
C[C@]12CCC(=O)C(Oc3ccccc3)=C1CC[C@@H]1[C@@H]2CC[C@]2(C)C(=O)CC[C@@H]12	121.39
